Experimental data published in ChEMBL document CHEMBL1156809, “Synthesis and anticonvulsant activities of (R)-N-(4'-substituted)benzyl 2-acetamido-3-methoxypropionamides” (J Med Chem, 2010).
Active and inactive are the calls of the source. The calls are words filed in the database; no cut-off is given here.

What was measured:
[1] = Behavioral toxicity in po dosed albino Sprague-Dawley rat; format: organism-based; details: in vivo
How it was run: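 Behavioral toxicity was recorded as observed effects in rats after oral administration, within the NINDS ASP screen.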

Rattus norvegicus [2] = experiment: Anticonvulsant activity against subcutaneous metrazole-induced seizures in albino Sprague-Dawley rat at 300 mg/kg, ip after 0.5 hrs; format: functional, organism-based; design: dose 300 mg/kg
Mus musculus [3] = experiment: Anticonvulsant activity against subcutaneous metrazole-induced seizures in albino CF1 mouse at 300 mg/kg, ip after 4 hrs; format: functional, organism-based; design: dose 300 mg/kg
How it was run: (§1)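 Subcutaneous Metrazol seizure test under the NINDS ASP, using ip dosing to mice, typically at 300 mg/kg. Protection was assessed at 0.5 and 4 h.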

Mus musculus [4] = experiment: Protective index, ratio of TD50 for ip dosed albino CF1 mouse to ED50 for ip dosed albino CF1 mouse; format: functional
How it was run: (§2)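 Protective index was calculated as TD50/ED50 for the same species and route: mouse ip (rotorod TD50, MES ED50) and rat po.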

Rattus norvegicus [5] = experiment: Anticonvulsant activity against subcutaneous metrazole-induced seizures in albino Sprague-Dawley rat at 300 mg/kg, ip after 4 hrs; format: functional, organism-based; design: dose 300 mg/kg
Mus musculus [6] = experiment: Anticonvulsant activity against subcutaneous metrazole-induced seizures in albino CF1 mouse at 300 mg/kg, ip after 0.5 hrs; format: functional, organism-based; design: dose 300 mg/kg; how it was run: as §1
Rattus norvegicus [7] = experiment: Protective index, ratio of TD50 for po dosed albino Sprague-Dawley rat to ED50 for po dosed albino Sprague-Dawley rat; format: functional; how it was run: as §2
Rattus norvegicus [8] = experiment: Anticonvulsant activity in po dosed albino Sprague-Dawley rat seizure model assessed as protection against hind limb extension by MES test; format: functional; details: Hindlimb
How it was run: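 MES seizure protection was tested in Sprague Dawley rats dosed orally, through the NINDS ASP. The ED50 is expressed in mg/kg.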

[9] = Neurological toxicity in ip dosed albino CF1 mouse assessed as neurological impairment by rotarod test; format: organism-based; details: in vivo
How it was run: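 Neurological impairment was measured with the rotorod test in mice dosed intraperitoneally. The median dose (TD50, mg/kg) was determined only for compounds with significant MES activity.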

Mus musculus [10] = experiment: Anticonvulsant activity in ip dosed albino CF1 mouse seizure model assessed as protection against hind limb extension by MES test; format: functional; details: albino CF1, Hindlimb
How it was run: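 Maximal electroshock seizure test run by the NINDS ASP (Stables and Kupferberg procedures). Compounds were given intraperitoneally to mice, and the ED50 for seizure protection is reported in mg/kg.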

Rattus norvegicus [11] = experiment: Anticonvulsant activity against in ip dosed albino Sprague-Dawley rat hippocampal kindled seizure model assessed as after-discharge duration after 0.5 hrs; format: functional, Hippocampus
How it was run: (§3)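 Rats were given compounds intraperitoneally in the rapid hippocampal kindling model under the NINDS ASP. Racine seizure score and after-discharge duration (sec) were recorded before and after dosing. Where determined, ED50 (mg/kg) is given with an interval.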

Rattus norvegicus [12] = experiment: Anticonvulsant activity against in ip dosed albino Sprague-Dawley rat hippocampal kindled seizure model assessed as decrease in seizures after 0.5 hrs; format: functional; details: Hippocampus; how it was run: as §3

SMILES: COC[C@@H](NC(C)=O)C(=O)NCc1ccc(Br)cc1
- TD50 [1]: 300 mg/kg
- Activity (Rattus norvegicus [2]): inactive
- Activity (Mus musculus [3]): inactive
- PI (Mus musculus [4]): 3.5
- Activity (Rattus norvegicus [5]): inactive
- Activity (Mus musculus [6]): inactive
- PI (Rattus norvegicus [7]): 61
- ED50 (Rattus norvegicus [8]): 4.9 mg/kg
- TD50 [9]: 30 mg/kg
- ED50 (Mus musculus [10]): 8.7 mg/kg

SMILES: COC[C@@H](NC(C)=O)C(=O)NCc1ccc(N=[N+]=[N-])cc1
- TD50 [1]: > 250 mg/kg
- Activity (Rattus norvegicus [2]): inactive
- Activity (Mus musculus [3]): inactive
- Activity (Rattus norvegicus [5]): inactive
- Activity (Mus musculus [6]): inactive
- PI (Rattus norvegicus [7]): >64
- Time (Rattus norvegicus [11]): 0 s
- ED50 (Rattus norvegicus [12]): 6 mg/kg
- ED50 (Mus musculus [10]): 8.4 mg/kg

SMILES: CCCc1ccc(CNC(=O)[C@@H](COC)NC(C)=O)cc1
- TD50 [1]: > 30 mg/kg
- Activity (Rattus norvegicus [2]): inactive
- Activity (Mus musculus [3]): inactive
- PI (Mus musculus [4]): 1.5
- Activity (Rattus norvegicus [5]): inactive
- Activity (Mus musculus [6]): inactive
- ED50 (Rattus norvegicus [8]): < 30 mg/kg
- TD50 [9]: 13 mg/kg
- ED50 (Mus musculus [10]): 8.5 mg/kg

SMILES: CCCC(CCC)C(=O)[O-].[Na+] [VALPROATE SODIUM]
- Activity (Rattus norvegicus [2]): inactive
- Activity (Mus musculus [3]): inactive
- Activity (Rattus norvegicus [5]): inactive
- Activity (Mus musculus [6]): inactive
- ED50 (Rattus norvegicus [12]): 210 mg/kg
- ED50 (Mus musculus [10]): 270 mg/kg

SMILES: COC[C@@H](NC(C)=O)C(=O)NCc1ccc(C#N)cc1
- TD50 [1]: > 30 mg/kg
- Activity (Rattus norvegicus [2]): inactive
- Activity (Mus musculus [3]): inactive
- PI (Mus musculus [4]): >3.3
- Activity (Rattus norvegicus [5]): inactive
- Activity (Mus musculus [6]): inactive
- ED50 (Rattus norvegicus [8]): > 30 mg/kg
- TD50 [9]: > 500 mg/kg
- ED50 (Mus musculus [10]): 150 mg/kg

SMILES: COCCCc1ccc(CNC(=O)[C@@H](COC)NC(C)=O)cc1
- TD50 [1]: > 500 mg/kg
- Activity (Rattus norvegicus [2]): inactive
- Activity (Mus musculus [3]): inactive
- PI (Mus musculus [4]): 3.1
- Activity (Rattus norvegicus [5]): inactive
- Activity (Mus musculus [6]): inactive
- PI (Rattus norvegicus [7]): >32
- Time (Rattus norvegicus [11]): 21 s
- TD50 [9]: 62 mg/kg
- ED50 (Mus musculus [10]): 20 mg/kg

SMILES: COC[C@@H](NC(C)=O)C(=O)NCc1ccc(F)cc1
- TD50 [1]: 125 mg/kg
- Activity (Rattus norvegicus [2]): inactive
- Activity (Mus musculus [3]): inactive
- PI (Mus musculus [4]): 6.7
- Activity (Rattus norvegicus [5]): inactive
- Activity (Mus musculus [6]): inactive
- PI (Rattus norvegicus [7]): >48

SMILES: COC[C@@H](NC(C)=O)C(=O)NCc1ccc(Cl)cc1
- TD50 [1]: > 200 mg/kg
- Activity (Rattus norvegicus [2]): inactive
- Activity (Mus musculus [3]): inactive
- PI (Mus musculus [4]): 5.6
- Activity (Rattus norvegicus [5]): inactive
- Activity (Mus musculus [6]): inactive
- PI (Rattus norvegicus [7]): >200
- ED50 (Rattus norvegicus [8]): 1 mg/kg
- Time (Rattus norvegicus [11]): 2 s
- TD50 [9]: 28 mg/kg
- ED50 (Mus musculus [10]): 5 mg/kg

SMILES: COC[C@@H](NC(C)=O)C(=O)NCc1ccccc1 [LACOSAMIDE]
- TD50 [1]: > 500 mg/kg
- Activity (Rattus norvegicus [2]): inactive
- Activity (Mus musculus [3]): inactive
- PI (Mus musculus [4]): 6
- Activity (Rattus norvegicus [5]): inactive
- Activity (Mus musculus [6]): inactive
- PI (Rattus norvegicus [7]): >130
- Time (Rattus norvegicus [11]): 0 s

SMILES: O=C1NC(=O)C(c2ccccc2)(c2ccccc2)N1 [PHENYTOIN]
- Activity (Rattus norvegicus [2]): inactive
- Activity (Mus musculus [3]): inactive
- Activity (Rattus norvegicus [5]): inactive
- Activity (Mus musculus [6]): inactive
- Time (Rattus norvegicus [11]): 51 s

SMILES: COC[C@@H](NC(C)=O)C(=O)NCc1cccc(F)c1
- TD50 [1]: > 400 mg/kg
- Activity (Rattus norvegicus [2]): inactive
- Activity (Mus musculus [3]): inactive
- PI (Mus musculus [4]): 6.7
- Activity (Rattus norvegicus [5]): inactive
- Activity (Mus musculus [6]): inactive
- PI (Rattus norvegicus [7]): >58

SMILES: COC[C@@H](NC(C)=O)C(=O)NCc1ccc(C)cc1
- TD50 [1]: > 500 mg/kg
- Activity (Rattus norvegicus [2]): inactive
- Activity (Mus musculus [3]): inactive
- PI (Mus musculus [4]): 3
- Activity (Rattus norvegicus [5]): inactive
- Activity (Mus musculus [6]): inactive
- PI (Rattus norvegicus [7]): >62
- ED50 (Rattus norvegicus [8]): 8.1 mg/kg
- TD50 [9]: 31 mg/kg
- ED50 (Mus musculus [10]): 11 mg/kg

SMILES: COCC#Cc1ccc(CNC(=O)[C@@H](COC)NC(C)=O)cc1
- TD50 [1]: 100 mg/kg
- Activity (Rattus norvegicus [2]): inactive
- Activity (Mus musculus [3]): inactive
- PI (Mus musculus [4]): 1.5
- Activity (Rattus norvegicus [5]): inactive
- Activity (Mus musculus [6]): inactive
- PI (Rattus norvegicus [7]): 5.5
- ED50 (Rattus norvegicus [8]): 18 mg/kg
- TD50 [9]: 15 mg/kg
- ED50 (Mus musculus [10]): 10 mg/kg

SMILES: COCc1ccc(CNC(=O)[C@@H](COC)NC(C)=O)cc1
- TD50 [1]: > 500 mg/kg
- Activity (Rattus norvegicus [2]): inactive
- Activity (Mus musculus [3]): inactive
- PI (Mus musculus [4]): 2.3
- Activity (Rattus norvegicus [5]): inactive
- Activity (Mus musculus [6]): inactive
- PI (Rattus norvegicus [7]): >11
- Time (Rattus norvegicus [11]): 12 s
- ED50 (Rattus norvegicus [12]): 87 mg/kg
- ED50 (Mus musculus [10]): 73 mg/kg

SMILES: COC[C@@H](NC(C)=O)C(=O)NCc1ccc(I)cc1
- TD50 [1]: > 500 mg/kg
- Activity (Rattus norvegicus [2]): inactive
- Activity (Mus musculus [3]): inactive
- PI (Mus musculus [4]): 2.6
- Activity (Rattus norvegicus [5]): inactive
- Activity (Mus musculus [6]): inactive
- PI (Rattus norvegicus [7]): >43
- ED50 (Rattus norvegicus [8]): 12 mg/kg
- Time (Rattus norvegicus [11]): 0 s
- ED50 (Rattus norvegicus [12]): 12 mg/kg
- TD50 [9]: 41 mg/kg
- ED50 (Mus musculus [10]): 16 mg/kg

SMILES: COC[C@@H](NC(C)=O)C(=O)NCc1ccc(OC(F)(F)F)cc1
- TD50 [1]: 63 mg/kg
- Activity (Rattus norvegicus [2]): inactive
- Activity (Mus musculus [3]): inactive
- PI (Mus musculus [4]): 3.6
- Activity (Rattus norvegicus [5]): inactive
- Activity (Mus musculus [6]): inactive
- PI (Rattus norvegicus [7]): 37
- ED50 (Rattus norvegicus [8]): 1.7 mg/kg
- TD50 [9]: 13 mg/kg
- ED50 (Mus musculus [10]): 3.6 mg/kg

SMILES: COC[C@@H](NC(C)=O)C(=O)NCc1ccc(-c2ccccc2)cc1
- TD50 [1]: 49 mg/kg
- Activity (Rattus norvegicus [2]): inactive
- Activity (Mus musculus [3]): inactive
- Activity (Rattus norvegicus [5]): inactive
- Activity (Mus musculus [6]): inactive
- PI (Rattus norvegicus [7]): >25
- ED50 (Rattus norvegicus [8]): 2 mg/kg
- TD50 [9]: 11 mg/kg
- ED50 (Mus musculus [10]): 8 mg/kg

SMILES: COC[C@@H](NC(C)=O)C(=O)NCc1ccc(C(F)(F)F)cc1
- TD50 [1]: > 280 mg/kg
- Activity (Rattus norvegicus [2]): inactive
- Activity (Mus musculus [3]): inactive
- Activity (Rattus norvegicus [5]): inactive
- Activity (Mus musculus [6]): inactive
- PI (Rattus norvegicus [7]): >57
- ED50 (Rattus norvegicus [8]): 4.9 mg/kg
- TD50 [9]: 100 mg/kg
- ED50 (Mus musculus [10]): 10 mg/kg

SMILES: C=Cc1ccc(CNC(=O)[C@@H](COC)NC(C)=O)cc1
- Activity (Rattus norvegicus [2]): inactive
- Activity (Mus musculus [3]): inactive
- PI (Mus musculus [4]): 4.6
- Activity (Rattus norvegicus [5]): inactive
- Activity (Mus musculus [6]): inactive
- PI (Rattus norvegicus [7]): >20
- ED50 (Rattus norvegicus [8]): 7.6 mg/kg
- Time (Rattus norvegicus [11]): 0 s
- TD50 [9]: 16 mg/kg
- ED50 (Mus musculus [10]): 3.5 mg/kg
